Rows were chosen to be rich in hits. Some 2.8% of all compounds tested hit in one or more screens of this group.
CAL PDZ FP-1 = untagged CAL PDZ binding inhibitors, primary screen, biochemical, fluorescence polarization, HTS; Golgi-associated PDZ and coiled-coil motif-containing protein (Homo sapiens), Q9HD26; purified CAL PDZ, TMR-peptide fluorescence polarization, 1 h; inhibition, % at 24.9 µM; hit rate 0.92% among 300,000;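 active = mean inhibition of at least 30% with at least half of replicates also reaching 30%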
CAL PDZ FP-2 = CAL PDZ peptide-binding inhibitors, primary screen, biochemical, fluorescence polarization, Cer-tagged CAL PDZ, HTS; Golgi-associated PDZ and coiled-coil motif-containing protein (Homo sapiens), Q9HD26; inhibition, % at 20 µM; purified CAL PDZ, TMR-peptide fluorescence polarization, 1 h; hit rate 0.02% among 330,000; AID 504414, 2011;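 active = highest replicate inhibition of at least 40%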
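System: purified tagged CAL PDZ domain construct (CerCALP). Schedule: 1 h incubation at room temperature before polarization reading. Medium: 25 mM sodium phosphate pH 7.4, 150 mM NaCl, TCEP, IgG, Thesit. Read-out: percent inhibition from loss of millipolarization. Measured by: FP readout, S and P plane fluorescence. Probe or stimulus: fluorescent TMR peptide probe.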
dFosB act = activators of delta FosB homodimer, primary screen, biochemical, fluorescence polarization, TAMRA-CDK5 oligo, single point | Protein FosB (Mus musculus), P13346 | purified delta FosB; percent of positive-control signal above neutral wells | activation, % at 25 µM | hit rate 0.99% among 340,000;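 active = mean activation above about 17%, with every replicate also reaching it, limit read from the data, passing the limit was not always enough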
Target sequence (P13346 whole entry, looked up): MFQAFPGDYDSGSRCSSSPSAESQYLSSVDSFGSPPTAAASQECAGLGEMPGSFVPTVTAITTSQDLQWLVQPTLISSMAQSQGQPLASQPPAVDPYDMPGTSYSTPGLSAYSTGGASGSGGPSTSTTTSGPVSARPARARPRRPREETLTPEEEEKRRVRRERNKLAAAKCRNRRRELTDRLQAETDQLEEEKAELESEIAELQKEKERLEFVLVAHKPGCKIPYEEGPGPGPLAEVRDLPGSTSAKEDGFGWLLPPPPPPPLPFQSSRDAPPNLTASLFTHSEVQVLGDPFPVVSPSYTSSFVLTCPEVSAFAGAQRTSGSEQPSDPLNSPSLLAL
SR-BI HDL uptake = inhibitors of SR-BI mediated HDL lipid uptake, primary screen, ldlA[mSR-BI] cells, fluorescence, single point; Scavenger receptor class B member 1 (Mus musculus), Q61009; ldlA[mSR-BI] CHO cells, DiI-HDL uptake fluorescence, 3 h; inhibition, % at 12.5 µM; hit rate 0.96% among 320,000;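 active = mean replicate inhibition of at least 70% and a set share of replicates each scoring 70 or more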
SR-BI uptake up = activators of SR-BI mediated DiI-HDL uptake, primary screen, ldlA[mSR-BI] CHO cells, DiI fluorescence | 3 h; 100 = double the neutral-control signal | activation, % at 12.5 µM | hit rate 0.096% among 320,000 | AID 504775, 2011;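 active = mean replicate activation of at least 60% and every replicate at or above 60%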
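Assay system: LDL receptor-deficient CHO ldlA cells overexpressing murine SR-BI / Medium: BSA-supplemented, HEPES-buffered Ham's F12, pH 7.4 / Probe or stimulus: DiI-labelled HDL at 10 µg/mL final / Timing: compound with DiI-HDL co-incubation, 3 h at 37 °C / Technique: bottom-read cell fluorescence after medium removal, ex 550/em 595 nm / Measure: HDL uptake via cellular fluorescence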
Of the large screens only hits and unclear results are named; the others gave an inactive call; ! = not active in a repeat.

Cc1ccc(C)c(C(=O)COC(=O)c2cc([N+](=O)[O-])ccc2N2CCOCC2)c1	SR-BI HDL uptake 72.6
Cc1nc(SCC(=O)NCC2CCCO2)[nH]c(=O)c1C (centres undefined)	none (no result: CAL PDZ FP-1)
OCCNc1ncnc2c1sc1nc(N3CCOCC3)c3c(c12)CCC3	none
Cc1ccc(S(=O)(=O)NCCC(=O)NC(C)CCc2ccccc2)cc1 (centres undefined)	CAL PDZ FP-1 70.9
CCOC(=O)c1c(S(=O)(=O)Nc2ccccc2OCC)c(C)n(C)c1C	none
CCn1c(/C=C/c2ccccc2C)nc2ccccc2c1=O	CAL PDZ FP-1 51.2
O=C(NNc1nc(-c2ccccc2)cs1)c1ccccc1	none
CC(C)C[C@H]1CN([C@@H](Cc2ccc(O)cc2)CN2CCC[C@@H]2CN2C(=O)C(=O)NC[C@@H]2Cc2ccccc2)C(=O)C(=O)N1CC1CCCCC1	none
COc1ccc(/C=N/NC(=O)c2ccco2)cc1OCc1ccccc1	none
CC(=O)c1sc(NC(=O)c2ccc(C(C)(C)C)cc2)nc1C	none
CCOC(=O)c1c(N)c(C#N)c2n1CCCCC2	CAL PDZ FP-1 37.4 (no result: CAL PDZ FP-2)
COc1ccc(C(CNC(=O)CCNC(=O)c2ccc(Br)cc2)N2CCOCC2)cc1 (centres undefined)	none
Cc1cc(C)cc(NC(=O)CCn2c(=O)c3cccn3c3ccccc32)c1	SR-BI HDL uptake 81.2
COc1ccc(NC(=O)N2CCN(C(=O)C3CCCO3)CC2)cc1 (centres undefined)	none
Cc1ccccc1C1=C/C(=C(\SS/C(C(=O)c2ccc(OCC(=O)O)c(Cl)c2Cl)=C2\C=C(c3ccccc3C)SS2)C(=O)c2ccc(OCC(=O)O)c(Cl)c2Cl)SS1	none
O=C(Cn1cnc2ccccc2c1=O)Nc1nc2ccccc2s1	dFosB act inconclusive
CN1C2CCC1CC(NS(=O)(=O)c1ccc(C#N)cc1)C2 (centres undefined)	none
COc1cc(/C=N/NC(=O)c2ccc(CN3C(=O)c4cccc5cccc3c45)cc2)cc(OC)c1O	CAL PDZ FP-1 49.8
COc1ccc(N2C(=O)/C(=C/c3ccc([N+](=O)[O-])cc3)C=C2c2ccccc2)cc1	SR-BI HDL uptake 96.4
C/C(=N/Nc1ccc([N+](=O)[O-])cc1)c1c[nH]c2ccccc12	SR-BI HDL uptake 127
CNc1sc(C(=O)c2ccc(F)cc2)c(N)c1-c1nc2ccccc2s1	SR-BI HDL uptake 90
O=C(COC(=O)c1ccc2ncsc2c1)NCc1ccc(F)cc1	CAL PDZ FP-1 54
COc1ccc(-c2cn3cccnc3n2)cc1NC(=O)c1ccc(Br)o1	none
CCn1cc(CN2CCCC(C(=O)c3ccc(-c4ccccc4)cc3)C2)cn1 (centres undefined)	none
COc1ccc(Br)cc1CNc1ccc2[nH]c(=O)[nH]c2c1	CAL PDZ FP-1 67
CCOc1ccc(CCNC(=O)COC(=O)/C=C/c2ccccc2OC)cc1OCC	none
CC[C@@]12C(=O)N(c3cccc(F)c3)C(=O)N1[C@H](c1ccc(Br)cc1)[C@@H]1C(=O)N(C(C)(C)C)C(=O)[C@@H]12	none
COc1cccc(NC(=O)CN2C(=O)COc3ccc(S(=O)(=O)N4CCOCC4)cc32)c1	none (no result: CAL PDZ FP-1)
O=C(CCSc1nc(-c2ccc3c(c2)OCO3)cc(C(F)(F)F)n1)NCc1ccco1	SR-BI HDL uptake 82 (no result: CAL PDZ FP-1)
COc1ccc(CCNC(=O)CCNC(=O)N2CC(=O)Nc3ccccc32)cc1	none
O=C(COC(=O)c1cc(=O)c2ccccc2o1)NCc1ccccc1	CAL PDZ FP-1 50.3
O=c1oc2c(-c3ccc([N+](=O)[O-])cc3)cc(O)cc2s1	SR-BI HDL uptake 77
CC(CCc1ccccc1)NC(=O)C1CCCN(C(=O)c2cc3sccc3n2C)C1 (centres undefined)	SR-BI HDL uptake 80
CCN(C(=O)CN1C(=O)/C(=C/c2ccccc2)SC1=S)C1CCS(=O)(=O)C1 (centres undefined)	CAL PDZ FP-1 72
CCOC(=O)/C(=C\C=C1/Sc2cc(OCC)c(OCC)cc2N1CC)C(C)=O	SR-BI HDL uptake 78
COc1cc2c(cc1OC)-c1cc(NC3CCCC3)nc(=O)n1CC2	none

Screening data as filed in PubChem.
